≈ marks a conversion by molar mass, not a printed value.
Legend:
Candida tropicalis = experiment: Anticandida activity against Candida tropicalis clinical isolate assessed as growth inhibition after 24 hrs by broth microdilution method; assay type: functional
Outline: (§1)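 Clinical Candida isolates subcultured for purity and optimal growth before testing; compounds dissolved in DMSO. Broth microdilution per NCCLS in Sabouraud dextrose broth, serial dilutions, inoculum about 10³/mL, with growth control and medium-only control; 24 h incubation at 37 °C. MIC is the lowest concentration giving complete visible inhibition.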

Pichia kudriavzevii = experiment: Anticandida activity against Candida krusei clinical isolate assessed as growth inhibition after 24 hrs by broth microdilution method; assay type: functional; outline: as §1
Nakaseomyces glabratus = experiment: Anticandida activity against Candida glabrata clinical isolate assessed as growth inhibition after 24 hrs by broth microdilution method; assay type: functional; outline: as §1
[Candida] sake = Anticandida activity against Candida sake clinical isolate assessed as growth inhibition after 24 hrs by broth microdilution method; assay type: functional; settings: Fermentozyma sake; outline: as §1
Candida parapsilosis = experiment: Anticandida activity against Candida parapsilosis clinical isolate assessed as growth inhibition after 24 hrs by broth microdilution method; assay type: functional; settings: Lodderomyces parapsilosis; outline: as §1
Candida albicans = experiment: Anticandida activity against Candida albicans clinical isolate assessed as growth inhibition after 24 hrs by broth microdilution method; assay type: functional; outline: as §1
[1] = test system: Streptococcus alpha-hemolyticus; experiment: Antibacterial activity against Streptococcus alpha-hemolyticus assessed as growth inhibition after 18 to 22 hrs by broth microdilution method
Staphylococcus warneri = experiment: Antibacterial activity against Staphylococcus warneri assessed as growth inhibition after 18 to 22 hrs by broth microdilution method; assay type: functional
Outline: (§2)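 Bacterial isolates subcultured for purity, identified conventionally. Broth microdilution per NCCLS in Mueller-Hinton II broth; plates with growth control (no compound) and medium-only control, incubated 18-22 h at 35 °C. MIC taken as lowest concentration giving complete growth inhibition by unaided eye.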

Klebsiella oxytoca = experiment: Antibacterial activity against Klebsiella oxytoca assessed as growth inhibition after 18 to 22 hrs by broth microdilution method; assay type: functional; outline: as §2
Enterobacter sp. = experiment: Antibacterial activity against Enterobacter spp. assessed as growth inhibition after 18 to 22 hrs by broth microdilution method; assay type: functional; outline: as §2
Staphylococcus aureus = experiment: Antibacterial activity against Staphylococcus aureus assessed as growth inhibition after 18 to 22 hrs by broth microdilution method; assay type: functional; outline: as §2
Enterococcus faecalis = experiment: Antibacterial activity against […] assessed as growth inhibition after 18 to 22 hrs by broth microdilution method; assay type: functional; outline: as §2
Proteus mirabilis = experiment: Antibacterial activity against Proteus mirabilis assessed as growth inhibition after 18 to 22 hrs by broth microdilution method; assay type: functional; outline: as §2
Escherichia coli = experiment: Antibacterial activity against Escherichia coli assessed as growth inhibition after 18 to 22 hrs by broth microdilution method; assay type: functional; outline: as §2

Compound	MIC (Candida tropicalis) [µg/mL]	MIC (Pichia kudriavzevii) [µg/mL]	MIC (Nakaseomyces glabratus) [µg/mL]	MIC ([Candida] sake) [µg/mL]	MIC (Candida parapsilosis) [µg/mL]	MIC (Candida albicans) [µg/mL]	MIC [1] [µg/mL]	MIC (Staphylococcus warneri) [µg/mL]	MIC (Klebsiella oxytoca) [µg/mL]	MIC (Enterobacter sp.) [µg/mL]	MIC (Staphylococcus aureus) [µg/mL]	MIC (Enterococcus faecalis) [µg/mL]	MIC (Proteus mirabilis) [µg/mL]	MIC (Escherichia coli) [µg/mL]
OC(Cn1cncn1)(Cn1cncn1)c1ccc(F)cc1F [FLUCONAZOLE]	4 (≈ 13.1 µM)	4 (≈ 13.1 µM)	4 (≈ 13.1 µM)	4 (≈ 13.1 µM)	4 (≈ 13.1 µM)	4 (≈ 13.1 µM)								
CCC(CC)=NNc1nc(-c2ccc(Cl)cc2Cl)cs1	4 (≈ 12.2 µM)	256 (≈ 780 µM)	4 (≈ 12.2 µM)	256 (≈ 780 µM)	256 (≈ 780 µM)	0.5 (≈ 1.52 µM)	> 256	> 256	> 256	> 256	> 256	> 256	> 256	> 256
COc1ccc(-c2csc(NN=C3CCCCCCC3)n2)cc1	16 (≈ 48.6 µM)	16 (≈ 48.6 µM)	4 (≈ 12.1 µM)	16 (≈ 48.6 µM)	16 (≈ 48.6 µM)	2 (≈ 6.07 µM)	> 256	> 256	> 256	> 256	> 256	> 256	> 256	> 256
COc1ccc(-c2csc(N/N=C3/C=CC(C)(C)CC3)n2)cc1	256 (≈ 782 µM)	256 (≈ 782 µM)	32 (≈ 97.7 µM)	256 (≈ 782 µM)	64 (≈ 195 µM)	8 (≈ 24.4 µM)	> 256	> 256	> 256	> 256	> 256	> 256	> 256	> 256
COc1ccc(-c2csc(N/N=C(\C)C3CCCCC3)n2)cc1	16 (≈ 48.6 µM)	16 (≈ 48.6 µM)	4 (≈ 12.1 µM)	16 (≈ 48.6 µM)	16 (≈ 48.6 µM)	2 (≈ 6.07 µM)	> 256	> 256	> 256	> 256	> 256	> 256	> 256	> 256
C=CCC/C(C)=N/Nc1nc(-c2ccc(Cl)cc2Cl)cs1	8 (≈ 23.5 µM)	8 (≈ 23.5 µM)	4 (≈ 11.8 µM)	256 (≈ 752 µM)	256 (≈ 752 µM)	2 (≈ 5.88 µM)	> 256	> 256	> 256	> 256	> 256	> 256	> 256	> 256
CC/C(C)=N/Nc1nc(-c2ccc(OC)cc2OC)cs1	256 (≈ 838 µM)	256 (≈ 838 µM)	128 (≈ 419 µM)	256 (≈ 838 µM)	256 (≈ 838 µM)	64 (≈ 210 µM)	> 256	> 256	> 256	> 256	> 256	> 256	> 256	> 256
COc1ccc(-c2csc(N/N=C(\C)CC(C)C)n2)c(OC)c1	256 (≈ 768 µM)	256 (≈ 768 µM)	128 (≈ 384 µM)	256 (≈ 768 µM)	256 (≈ 768 µM)	128 (≈ 384 µM)	> 256	> 256	> 256	> 256	> 256	> 256	> 256	> 256
CCC(CC)=NNc1nc(-c2ccc(OC)cc2)cs1	64 (≈ 221 µM)	256 (≈ 885 µM)	32 (≈ 111 µM)	256 (≈ 885 µM)	256 (≈ 885 µM)	16 (≈ 55.3 µM)	> 256	> 256	> 256	> 256	> 256	> 256	> 256	> 256
COc1ccc(-c2csc(N/N=C(\C)CC(C)C)n2)cc1	16 (≈ 52.7 µM)	16 (≈ 52.7 µM)	8 (≈ 26.4 µM)	16 (≈ 52.7 µM)	16 (≈ 52.7 µM)	4 (≈ 13.2 µM)	> 256	> 256	> 256	> 256	> 256	> 256	> 256	> 256
CCC(CC)=NNc1nc(-c2ccc(OC)cc2OC)cs1	256 (≈ 801 µM)	256 (≈ 801 µM)	128 (≈ 401 µM)	256 (≈ 801 µM)	256 (≈ 801 µM)	128 (≈ 401 µM)	> 256	> 256	> 256	> 256	> 256	> 256	> 256	> 256
COC1=CC(=O)C[C@@H](C)[C@]12Oc1c(Cl)c(OC)cc(OC)c1C2=O [GRISEOFULVIN]	8 (≈ 22.7 µM)	8 (≈ 22.7 µM)	4 (≈ 11.3 µM)	8 (≈ 22.7 µM)	8 (≈ 22.7 µM)	4 (≈ 11.3 µM)								

Reference: ChEMBL document CHEMBL2401735, “Synthesis and cytotoxicity of novel (thiazol-2-yl)hydrazine derivatives as promising anti-Candida agents” (Eur J Med Chem, 2013)
